Values after ≈ are worked out from the molar mass of the structure shown.
Columns and labels:
Aspergillus flavus = assay: Antifungal activity against Aspergillus flavus KCCM 11899 after 2 days by twofold broth dilution method; type: functional; conditions: KCCM 11899, 48 h
Summary of the method: (§1)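 Twofold broth dilution in modified Sabouraud dextrose broth. Inoculum about 1 × 10⁵ cells/mL. Incubated at 37 °C and read after two days. MIC taken as the lowest concentration of agent tested, with fluconazole and 5-fluorocytosine as reference agents.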

Pichia kudriavzevii = assay: Antifungal activity against Candida krusei KCCM 11655 after 1 day by twofold broth dilution method; type: functional; conditions: KCCM 11655, 24 h
Summary of the method: (§2)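 Candida strains were tested by twofold serial broth dilution in modified Sabouraud dextrose broth at roughly 1 × 10⁵ cells/mL, held at 37 °C and read after one day. MIC was taken as the lowest agent concentration, against fluconazole and 5-fluorocytosine standards.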

Cryptococcus neoformans = assay: Antifungal activity against Cryptococcus neoformans KCCM 50564 after 1 day by twofold broth dilution method; conditions: KCCM 50564, 24 h
Aspergillus niger = assay: Antifungal activity against Aspergillus niger KCTC 1231 after 2 days by twofold broth dilution method; type: functional; conditions: KCTC 1231, 48 h; summary of the method: as §1
Candida albicans = assay: Antifungal activity against Candida albicans KCCM 50235 after 1 day by twofold broth dilution method; type: functional; conditions: KCCM 50235, 24 h; summary of the method: as §2
Candida tropicalis = assay: Antifungal activity against Candida tropicalis KCCM 50662 after 1 day by twofold broth dilution method; type: functional; conditions: KCCM 50662, 24 h; summary of the method: as §2

SMILES	MIC (Aspergillus flavus)	MIC (Pichia kudriavzevii)	MIC (Cryptococcus neoformans)	MIC (Aspergillus niger)	MIC (Candida albicans)	MIC (Candida tropicalis)
CCOC(=O)c1c(N)oc2c1c(Br)c(O)c1ncccc12	6.3 µg/mL (≈ 17.9 µM)	6.3 µg/mL (≈ 17.9 µM)	25 µg/mL (≈ 71.2 µM)	6.3 µg/mL (≈ 17.9 µM)	12.5 µg/mL (≈ 35.6 µM)	6.3 µg/mL (≈ 17.9 µM)
CCOC(=O)c1c(N)oc2c1c(Cl)c(O)c1ncccc12	> 50 µg/mL	6.3 µg/mL (≈ 20.5 µM)	25 µg/mL (≈ 81.5 µM)	> 50 µg/mL	> 50 µg/mL	50 µg/mL (≈ 163 µM)
COC(=O)c1c(N)oc2c1c(Br)c(O)c1ncccc12	25 µg/mL (≈ 74.2 µM)	25 µg/mL (≈ 74.2 µM)	12.5 µg/mL (≈ 37.1 µM)	25 µg/mL (≈ 74.2 µM)	50 µg/mL (≈ 148 µM)	6.3 µg/mL (≈ 18.7 µM)
COC(=O)c1c(N)oc2c1c(C)c(O)c1ncccc12	3.2 µg/mL (≈ 11.8 µM)	25 µg/mL (≈ 91.8 µM)	25 µg/mL (≈ 91.8 µM)	12.5 µg/mL (≈ 45.9 µM)	0.8 µg/mL (≈ 2.94 µM)	6.3 µg/mL (≈ 23.1 µM)
CCOC(=O)c1c(N)oc2c1c(C)c(O)c1ncccc12	12.5 µg/mL (≈ 43.7 µM)	25 µg/mL (≈ 87.3 µM)	12.5 µg/mL (≈ 43.7 µM)	> 50 µg/mL	6.3 µg/mL (≈ 22 µM)	25 µg/mL (≈ 87.3 µM)
CCOC(=O)c1c(N)oc2c1c(Sc1cccc(F)c1)c(O)c1ncccc12	12.5 µg/mL (≈ 31.4 µM)	50 µg/mL (≈ 125 µM)	50 µg/mL (≈ 125 µM)	25 µg/mL (≈ 62.7 µM)	50 µg/mL (≈ 125 µM)	50 µg/mL (≈ 125 µM)
CCOC(=O)c1c(N)oc2c1c(Sc1ccc(F)cc1)c(O)c1ncccc12	6.3 µg/mL (≈ 15.8 µM)	50 µg/mL (≈ 125 µM)	50 µg/mL (≈ 125 µM)	50 µg/mL (≈ 125 µM)	50 µg/mL (≈ 125 µM)	50 µg/mL (≈ 125 µM)
CCOC(=O)c1c(N)oc2c1c(Sc1ccc(Br)cc1)c(O)c1ncccc12	0.8 µg/mL (≈ 1.74 µM)	1.6 µg/mL (≈ 3.48 µM)	25 µg/mL (≈ 54.4 µM)	1.6 µg/mL (≈ 3.48 µM)	1.6 µg/mL (≈ 3.48 µM)	0.8 µg/mL (≈ 1.74 µM)
CCOC(=O)c1c(N)oc2c1c(Sc1ccc(Cl)cc1)c(O)c1ncccc12	3.2 µg/mL (≈ 7.71 µM)	1.6 µg/mL (≈ 3.86 µM)	25 µg/mL (≈ 60.3 µM)	3.2 µg/mL (≈ 7.71 µM)	0.8 µg/mL (≈ 1.93 µM)	0.8 µg/mL (≈ 1.93 µM)
CCOC(=O)c1c(N)oc2c1c(Sc1ccccc1)c(O)c1ncccc12	3.2 µg/mL (≈ 8.41 µM)	3.2 µg/mL (≈ 8.41 µM)	25 µg/mL (≈ 65.7 µM)	3.2 µg/mL (≈ 8.41 µM)	3.2 µg/mL (≈ 8.41 µM)	1.6 µg/mL (≈ 4.21 µM)
CCOC(=O)c1c(N)oc2c1c(Sc1ccc(F)c(F)c1)c(O)c1ncccc12	1.6 µg/mL (≈ 3.84 µM)	1.6 µg/mL (≈ 3.84 µM)	50 µg/mL (≈ 120 µM)	1.6 µg/mL (≈ 3.84 µM)	0.8 µg/mL (≈ 1.92 µM)	1.6 µg/mL (≈ 3.84 µM)
CCOC(=O)c1c(N)oc2c1c(Sc1cccc(C)c1)c(O)c1ncccc12	12.5 µg/mL (≈ 31.7 µM)	25 µg/mL (≈ 63.4 µM)	3.2 µg/mL (≈ 8.11 µM)	25 µg/mL (≈ 63.4 µM)	12.5 µg/mL (≈ 31.7 µM)	25 µg/mL (≈ 63.4 µM)
CCOC(=O)c1c(N)oc2c1c(Sc1ccc(C)c(C)c1)c(O)c1ncccc12	6.3 µg/mL (≈ 15.4 µM)	25 µg/mL (≈ 61.2 µM)	12.5 µg/mL (≈ 30.6 µM)	12.5 µg/mL (≈ 30.6 µM)	25 µg/mL (≈ 61.2 µM)	12.5 µg/mL (≈ 30.6 µM)
CCOC(=O)c1c(N)oc2c1c(Sc1ccc(O)cc1)c(O)c1ncccc12	25 µg/mL (≈ 63.1 µM)	25 µg/mL (≈ 63.1 µM)	12.5 µg/mL (≈ 31.5 µM)	3.2 µg/mL (≈ 8.07 µM)	12.5 µg/mL (≈ 31.5 µM)	6.3 µg/mL (≈ 15.9 µM)
CCOC(=O)c1c(N)oc2c1c(Sc1ccc(OC)cc1)c(O)c1ncccc12	12.5 µg/mL (≈ 30.5 µM)	6.3 µg/mL (≈ 15.3 µM)	25 µg/mL (≈ 60.9 µM)	3.2 µg/mL (≈ 7.8 µM)	6.3 µg/mL (≈ 15.3 µM)	6.3 µg/mL (≈ 15.3 µM)
CCOC(=O)c1c(N)oc2c1c(Sc1ccc(C)cc1)c(O)c1ncccc12	50 µg/mL (≈ 127 µM)	50 µg/mL (≈ 127 µM)	12.5 µg/mL (≈ 31.7 µM)	3.2 µg/mL (≈ 8.11 µM)	6.3 µg/mL (≈ 16 µM)	12.5 µg/mL (≈ 31.7 µM)
CCOC(=O)c1c(N)oc2c1c(Sc1cccc(Cl)c1)c(O)c1ncccc12	12.5 µg/mL (≈ 30.1 µM)	6.3 µg/mL (≈ 15.2 µM)	1.6 µg/mL (≈ 3.86 µM)	3.2 µg/mL (≈ 7.71 µM)	6.3 µg/mL (≈ 15.2 µM)	12.5 µg/mL (≈ 30.1 µM)
CCOC(=O)c1c(N)oc2c1c(SC)c(O)c1ncccc12	50 µg/mL (≈ 157 µM)	50 µg/mL (≈ 157 µM)	6.3 µg/mL (≈ 19.8 µM)	50 µg/mL (≈ 157 µM)	12.5 µg/mL (≈ 39.3 µM)	12.5 µg/mL (≈ 39.3 µM)
CCOC(=O)c1c(N)oc2c1c(SCC)c(O)c1ncccc12	6.3 µg/mL (≈ 19 µM)	> 50 µg/mL	> 50 µg/mL	25 µg/mL (≈ 75.2 µM)	50 µg/mL (≈ 150 µM)	25 µg/mL (≈ 75.2 µM)
Cc1ccc2cccnc2c1[N+](=O)[O-]	> 50 µg/mL	> 50 µg/mL	50 µg/mL (≈ 266 µM)	> 50 µg/mL	> 50 µg/mL	> 50 µg/mL
Nc1ccc(O)c2ncccc12	> 50 µg/mL	> 50 µg/mL	> 50 µg/mL	50 µg/mL (≈ 312 µM)	50 µg/mL (≈ 312 µM)	50 µg/mL (≈ 312 µM)
OC(Cn1cncn1)(Cn1cncn1)c1ccc(F)cc1F [FLUCONAZOLE]	25 µg/mL (≈ 81.6 µM)	12.5 µg/mL (≈ 40.8 µM)	6.3 µg/mL (≈ 20.6 µM)	12.5 µg/mL (≈ 40.8 µM)	50 µg/mL (≈ 163 µM)	6.3 µg/mL (≈ 20.6 µM)
Nc1nc(=O)[nH]cc1F [FLUCYTOSINE]	1.6 µg/mL (≈ 12.4 µM)	3.2 µg/mL (≈ 24.8 µM)	6.3 µg/mL (≈ 48.8 µM)	3.2 µg/mL (≈ 24.8 µM)	3.2 µg/mL (≈ 24.8 µM)	3.2 µg/mL (≈ 24.8 µM)
